Experimental data: ChEMBL document CHEMBL1139513, “Synthesis and structure-activity relationships of novel selective factor Xa inhibitors with a tetrahydroisoquinoline ring” (J Med Chem, 2005)
pIC50, pKi: −log10 of the molar value.

Columns and labels:
Coagulation factor X = Coagulation factor X (Homo sapiens, UniProt P00742); experiment: Inhibitory concentration against human Coagulation factor X
Prothrombin = Prothrombin (Homo sapiens, UniProt P00734); experiment: Inhibitory concentration against human Coagulation factor II (thrombin)
[1] = Number of mice died after 1 day upon i.v. administration at 10 mg/kg into tail vein out of 3 animals tested; type: ADME, organism-based; parameters: dose 10 mg/kg, route intravenous; conditions: mouse, in vivo, iv, 24 h
In short: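 Male ICR mice given a single 10 mg/kg bolus into the tail vein. Result is expressed as deaths per animals tested.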

Plasminogen = Plasminogen (Homo sapiens, UniProt P00747); experiment: Inhibitory concentration against human Plasmin
Sequence of Plasminogen (P00747 97-580 limits assumed): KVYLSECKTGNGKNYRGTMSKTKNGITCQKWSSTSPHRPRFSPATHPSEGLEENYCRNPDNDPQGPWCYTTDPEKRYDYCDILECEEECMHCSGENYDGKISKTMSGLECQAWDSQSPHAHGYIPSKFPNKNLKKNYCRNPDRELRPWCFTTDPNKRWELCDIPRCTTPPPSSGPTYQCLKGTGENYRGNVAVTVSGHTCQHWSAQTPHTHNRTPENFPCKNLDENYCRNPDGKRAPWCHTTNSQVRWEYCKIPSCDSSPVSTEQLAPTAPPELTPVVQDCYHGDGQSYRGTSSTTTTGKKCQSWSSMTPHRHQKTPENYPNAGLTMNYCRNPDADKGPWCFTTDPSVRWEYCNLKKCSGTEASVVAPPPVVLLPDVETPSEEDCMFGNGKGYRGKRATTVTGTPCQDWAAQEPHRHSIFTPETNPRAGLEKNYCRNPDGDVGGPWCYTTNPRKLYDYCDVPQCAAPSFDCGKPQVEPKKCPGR
Sequence of Plasminogen (P00747 581-810 limits assumed): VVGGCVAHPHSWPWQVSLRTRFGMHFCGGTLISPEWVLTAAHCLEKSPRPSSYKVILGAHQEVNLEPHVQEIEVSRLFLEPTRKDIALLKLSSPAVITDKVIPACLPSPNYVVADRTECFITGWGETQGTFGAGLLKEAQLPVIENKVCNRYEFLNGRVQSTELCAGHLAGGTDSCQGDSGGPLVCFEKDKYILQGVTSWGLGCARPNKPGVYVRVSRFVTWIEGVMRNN
In short: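 Plasmin assay, human enzyme at 0.02 U/mL as added, preincubated 10 min at 37 °C with vehicle or compound at 12.5, 25 and 50 µM final. S-2403 was added at 0.125 and 0.25 mM final and incubated 10 min at 37 °C. Stopped with 60% acetic acid; A405 of p-nitroaniline.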

Trypsin = Trypsin (Homo sapiens, UniProt P07477+P07478+P35030); experiment: Inhibitory concentration against human Trypsin; type: protein assay
In short: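 Human trypsin (5 U/mL as added) preincubated 10 min at 37 °C with vehicle or compound at 50, 100 and 200 µM final. S-2222 was added at 0.125 and 0.25 mM final and incubated 10 min at 37 °C. Stopped with 60% acetic acid; p-nitroaniline read at 405 nm.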

Sequence of Coagulation factor X (P00742 41-179 limits assumed): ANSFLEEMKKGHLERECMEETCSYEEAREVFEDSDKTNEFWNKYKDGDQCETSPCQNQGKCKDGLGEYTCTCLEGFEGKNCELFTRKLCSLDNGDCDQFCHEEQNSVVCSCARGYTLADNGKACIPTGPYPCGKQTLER
Sequence of Coagulation factor X (P00742 235-488 limits assumed): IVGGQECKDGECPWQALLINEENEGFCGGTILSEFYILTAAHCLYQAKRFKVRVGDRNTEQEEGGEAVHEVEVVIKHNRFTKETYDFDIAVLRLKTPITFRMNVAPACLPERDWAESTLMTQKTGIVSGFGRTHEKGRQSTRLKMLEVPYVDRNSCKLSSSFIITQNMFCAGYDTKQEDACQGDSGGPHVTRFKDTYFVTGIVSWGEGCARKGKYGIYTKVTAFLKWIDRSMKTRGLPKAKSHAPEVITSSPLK

SMILES	pIC50 (Coagulation factor X)	pIC50 (Prothrombin)	Mortality [1]	pKi (Plasminogen)	Ki (Trypsin)
Cl.Cl.N=C(N)N1CCc2ccc(OCC3CCN(c4ccncc4C(=O)O)CC3)cc2C1	5.70	< 5.00	0		
CCOC(=O)CCc1cnccc1N1CCC(COc2ccc3c(c2)CN(C(=N)N)CC3)CC1.Cl.Cl	6.72	< 5.00	3		
CC(=N)N1CCC(COc2ccc3c(c2)CN(C(=N)N)CC3)CC1.Cl.Cl	6.29		3		
CCOC(=O)C1(COc2ccc3c(c2)CN(C(=N)N)CC3)CCN(c2ccncc2)CC1.Cl.Cl	7.13		3		
N=C(N)N1CCc2ccc(OCCC3(C(=O)O)CCN(c4ccncc4)CC3)cc2C1	6.64				
Cl.Cl.N=C(N)N1CCc2ccc(OCC3(C(=O)O)CCN(c4ccncc4)CC3)cc2C1			0		
N=C(N)N1CCc2ccc(OCC3CCN(Cc4ccccn4)CC3)cc2C1	5.87	< 5.00			
Cl.Cl.N=C(N)N1CCc2ccc(OCC3CCN(c4ccncc4CCC(=O)O)CC3)cc2C1	6.80		0		
N=C(N)c1ccc2ccc(OCC3(C(=O)O)CCN(c4ccncc4)CC3)cc2c1	6.29	< 5.00			
COC(=O)c1cnccc1N1CCC(COc2ccc3c(c2)CN(C(=N)N)CC3)CC1.Cl.Cl	6.57		3		
CCOC(=O)C1(COc2ccc3c(c2)CN(C(=N)N)CC3)CCN(c2cc[n+](C)cc2)CC1	5.95				
Cl.Cl.N=C(N)N1CCc2ccc(OCC3(C(=O)O)CCN(c4ccncn4)CC3)cc2C1	6.92		0		
N=C(N)N1CCc2ccc(OCC3CCNCC3)cc2C1	5.48	< 5.00			
Cc1cc(N2CCC(COc3ccc4c(c3)CN(C(=N)N)CC4)(C(=O)O)CC2)ccn1.Cl.Cl	6.64		0		
N=C(N)N1CCc2ccc(SCC3(C(=O)O)CCN(c4ccncc4)CC3)cc2C1	6.41				
N=C(N)N1CCc2ccc(S(=O)(=O)CC3(C(=O)O)CCN(c4ccncc4)CC3)cc2C1	5.26	< 5.00			
Cl.Cl.N=C(N)N1CCc2ccc(OCC3CCN(c4ccncc4)CC3)cc2C1	7.25		3		
CC(=N)N1CC[C@H](Oc2ccc([C@H](Cc3ccc4ccc(C(=N)N)cc4c3)C(=O)O)cc2)C1.Cl [DX-9065A HYDROCHLORIDE HYDRATE]				4.64	0.62 µM
Cl.Cl.Cl.N=C(N)N1CCc2ccc(OCC3CCN(Cc4ccncc4)CC3)cc2C1			3		
CC(=O)N1CCC(COc2ccc3c(c2)CN(C(=N)N)CC3)CC1		< 5.00			
N=C(N)N1CCc2ccc(OCC3CCN(Cc4cccc(N)c4)CC3)cc2C1	5.39	< 5.00			
Cl.Cl.N=C(N)N1CCc2ccc(OCC3CCN(c4ccnc5ccccc45)CC3)cc2C1	6.38		3		
N=C(N)N1CCc2ccc(S(=O)(=O)NC3(C(=O)O)CCN(c4ccncc4)CC3)cc2C1		< 5.00			
N=C(N)N1CCc2ccc(OCC3CCN(Cc4ccccc4N)CC3)cc2C1	5.49	< 5.00			
N=C(N)N1CCCc2ccc(OCC3(C(=O)O)CCN(c4ccncc4)CC3)cc2C1	< 5.00	< 5.00			
